# Measured values gathered from unrelated publications.
# Effect on: cell growth or viability
SMILES,cell line,assay,setting,endpoint,value
O=C(O)C(Cl)Cl,LoVo,MTT,72 h,IC50,> 50 µM
O=c1ccc2ccc3occc3c2o1,RD,WST-1,48 h,IC50,12.9 µM
O=c1c2ccccc2nc(S)n1-c1ccccc1,LoVo,LDH,"200 µg/mL, 24 h",viability,63%
c1ccc2c(c1)[I+]c1ccccc1-2,Caco-2,trypan blue,48 h,IC50,~0.01 µM
CCCCCCCCCCCCCCCC[N+](C)(C)C,LLC-PK1,MTT,,IC50,6 µM
Cc1cccc(-n2ncc(Cl)c(Cl)c2=O)c1,NCI-H2122,resazurin,96 h,IC50,1.15 µM
COc1c2c(cc3c1OCO3)[C@]13C=C[C@H](OC)C[C@@H]1[N@](C2)C[C@H]3OC(=O)c1ccoc1,A2780,WST-1,,IC50,> 10 µM
O=c1ccc2cc3ccoc3cc2o1,RD,WST-1,48 h,IC50,28.3 µM
COc1c2c(cc3c1OCO3)[C@]13C=C[C@H](OC)C[C@@H]1[N@](C2)C[C@H]3OC(=O)c1ccco1,A2780,WST-1,,IC50,> 10 µM
N.N.[Cl][Pt][Cl],LoVo,ATP luminescence,,GI50,1.7 mg/L
O=C(O)CCCc1ccc(N(CCCl)CCCl)cc1,A2780,CCK-8,48 h,IC50,> 50 µM
